Compound activity as filed in PubChem.
E-sel inducer = E-selectin induction in HUVECs, primary screen, imaging, HUVEC, immunofluorescence imaging, single point | P16581 | normalized: neutral wells 0, TNF-alpha wells 100 | activation, % at 7.58 µM | 260,000 compounds, 0.37% hits | AID 686992, 2013;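 active = mean E-selectin-positive cell signal at least 10% of the positive control, reached in at least 60% of replicates, without over 20% cell loss; inconclusive = no rule given, readout overlaps actives, possibly toxicity-flagged; inactive = the rest, including those meeting only one limit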
Target sequence (P16581 whole entry, looked up): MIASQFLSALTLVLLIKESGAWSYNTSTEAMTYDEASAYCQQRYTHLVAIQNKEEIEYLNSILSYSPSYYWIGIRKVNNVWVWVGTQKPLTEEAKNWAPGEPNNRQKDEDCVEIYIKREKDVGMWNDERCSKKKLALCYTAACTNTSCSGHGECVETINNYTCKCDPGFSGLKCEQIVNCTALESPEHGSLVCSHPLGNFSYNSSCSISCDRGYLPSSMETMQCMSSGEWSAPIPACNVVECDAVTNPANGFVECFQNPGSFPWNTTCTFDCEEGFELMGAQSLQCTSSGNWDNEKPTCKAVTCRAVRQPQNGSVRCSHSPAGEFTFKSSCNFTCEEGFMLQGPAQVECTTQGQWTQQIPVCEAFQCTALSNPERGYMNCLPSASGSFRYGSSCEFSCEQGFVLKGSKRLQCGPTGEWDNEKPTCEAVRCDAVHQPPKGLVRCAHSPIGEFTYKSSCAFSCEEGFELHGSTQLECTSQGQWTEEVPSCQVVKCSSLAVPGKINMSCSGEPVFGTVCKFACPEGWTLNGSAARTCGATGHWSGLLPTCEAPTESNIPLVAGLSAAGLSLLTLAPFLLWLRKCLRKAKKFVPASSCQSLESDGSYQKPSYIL
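assay system = HUVEC, human umbilical vein endothelial cells | input = 3,000 HUVEC seeded per well | medium = EGM-2 growth medium on 0.1% gelatin-coated wells | dosing = one compound dose added by pin transfer | signal = immunofluorescence imaging | read-out basis = % PE-positive cells | control set = TNF-alpha, DMSO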
F508del corr = F508del CFTR correction, initial screen, CFBE line, single point; CFBE cells, YFP halide quenching; stimulated with forskolin plus potentiator P3; % fluorescence drop versus neutral controls; activity (quench increase), % at 7.58 µM; 350,000 compounds, 0.36% hits;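 active = mean added fluorescence quench of at least 8% versus neutral control, with both replicates also reaching 8%; inconclusive = only one of the mean or replicate conditions met; inactive = mean below 8% and not both replicates reaching 8%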;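 also: cells transiently co-express mutant CFTR-F508del with the halide-sensitive YFP; corrector assay measuring rescue of mutant channel to the surface after 24 h compound exposure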
ERAP1 inh = human ERAP1 aminopeptidase inhibitors, primary screen, biochemical, single point, plate reader. 340,000 compounds, 0.15% hits. recombinant ERAP1, Leu-AMC fluorescence, 60 min. inhibition, % at 10.7 µM. Endoplasmic reticulum aminopeptidase 1 (Homo sapiens), Q9NZ08. AID 652197, 2013;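 active = mean replicate inhibition of at least 30%, or all replicates individually reaching that 30% level; inactive = mean below 30% and not every replicate reaching it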
DENV2 CPE = inhibitors of DENV2 cytopathic effect, primary screen, cell-based, plate reader, single concentration | DENV2-infected cells, cytopathic effect rescue | CPE inhibition, % at 9.99 µM | 350,000 compounds, 1.7% hits | AID 651640, 2012; in the data active = CPE inhibition above about 20%, passing the limit was not always enough; inconclusive = no clear call, values can overlap the other calls; tested in BHK-21 cells
FGF22 binding = binders of human FGF22 protein, primary screen, FGF22 synaptogenesis inhibitor project, biophysical, thermal shift, single point | 340,000 compounds, 1.5% hits | AID 651658, 2012 | activity (Tm shift, normalised), % at 9.99 µM | Fibroblast growth factor 22 (Homo sapiens), Q9HCT0 | recombinant FGF22 thermal shift, SYPRO orange fluorescence; percent of sucrose octasulfate shift, DMSO zero;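 active = mean Tm shift, scaled 0 neutral to 100 positive control, at about 1.3% or above, every replicate too, limit read from the data; inconclusive = no clear call, values can overlap the other calls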
Each line names hits and unclear results; the compound was inactive in the other large screens. The list is not random: actives were taken first. Their share in the collection is about 3.7%.

COc1ccc(CN(C)C[C@H]2OCCCC[C@H](C)Oc3ccc(NC(=O)NC(C)C)cc3C(=O)N([C@H](C)CO)C[C@H]2C)cc1	DENV2 CPE inconclusive (no result: FGF22 binding)
COc1ccc(NC(=O)Nc2ccc3c(c2)CC(=O)N([C@@H](C)CO)C[C@@H](C)[C@@H](CN(C)S(=O)(=O)c2ccc(F)cc2)O3)cc1	DENV2 CPE 29
O=C(c1cccc(F)c1)N1C[C@H]2[C@@H](c3ccccc31)[C@@H](CO)N2C(=O)c1cccc(F)c1	DENV2 CPE 21
COc1ccc(S(=O)(=O)N(C)C[C@H]2Oc3ccc(NC(=O)Nc4ccc5c(c4)OCO5)cc3CC(=O)N([C@@H](C)CO)C[C@@H]2C)cc1	DENV2 CPE 96.8
CCOc1ccccc1C(=O)Nc1cc(C)ccc1NC(=O)c1ccco1	FGF22 binding 1.7
COc1ccccc1NC(=O)N1CCCCN2[C@H](CO)[C@@H](c3ccc(C#CC4CCCC4)cc3)[C@@H]2C1	DENV2 CPE 36
O=C(C[C@@H]1C=C[C@@H](NC(=O)Nc2ccc(F)cc2)[C@@H](CO)O1)NCc1cccc(F)c1	none
COc1cccc(C#Cc2cnc3c(c2)C(=O)N([C@H](C)CO)C[C@@H](C)[C@H](CN(C)C(=O)C2CCC2)O3)c1	DENV2 CPE 20
COc1ccccc1NC1=C(NC(C)=O)C(=O)c2ccccc2C1=O	F508del corr 8.2 (no result: DENV2 CPE)
C[C@H](CO)N1C[C@H](C)[C@H](CN(C)Cc2ccc(C(=O)O)cc2)Oc2ccc(NS(=O)(=O)c3cn(C)cn3)cc2C1=O	DENV2 CPE 41 (no result: E-sel inducer)
COc1cccc(-c2ccc3c(c2)O[C@@H](CN(C)C(=O)C2CCC2)[C@H](C)CN([C@@H](C)CO)S3(=O)=O)c1	none
C/C(=N\NC(=O)c1c(Cl)c(C)nn1C)c1ccc(NC(=O)C2CCC2)cc1	F508del corr 11
CCOC(=O)C1=CC[C@H]2c3c(c4ccc(OC)cc4n3C)C(=O)C1N2S(=O)(=O)c1ccc(C)cc1	DENV2 CPE 31
Cn1cc(Br)c(C(=O)Nc2sc3c(c2C#N)CCC3)n1	none
CNC[C@@H]1Oc2ccc(NC(=O)CCCN(C)C)cc2CC(=O)N([C@@H](C)CO)C[C@H]1C	none (no result: E-sel inducer, FGF22 binding)
O=C(c1ccccc1F)N1CC[C@@H]2[C@H](CO)Nc3ccc(Br)cc3[C@@H]21	F508del corr 12
OC(Cc1ccccc1Br)c1ncc(-c2ccc(Cl)cc2)[nH]1 (configuration not stated)	E-sel inducer 159, FGF22 binding 2.7
O=C(C1CCC1)N1C[C@@H]2[C@H](c3ccccc31)[C@H](CO)N2C(=O)Cc1ccccn1	none (no result: ERAP1 inh, DENV2 CPE)
C/C(=N\Nc1ncnc2sc(C)c(C)c12)c1ccccn1	F508del corr 21 (no result: E-sel inducer)
CO[C@H]1CN(C)C(=O)c2ccc(NC(=O)C3CCOCC3)cc2OC[C@@H](C)N(C(C)=O)C[C@H]1C	none
Cc1noc(C)c1NC(=O)N(C)C[C@@H]1OCCCC[C@H](C)Oc2ccc(NS(=O)(=O)c3ccc(Cl)cc3)cc2C(=O)N([C@H](C)CO)C[C@@H]1C	DENV2 CPE 32 (no result: E-sel inducer, FGF22 binding)
COc1ccc(NC(=O)/C=C/C(=O)O)cc1Cl	none (no result: E-sel inducer)
COC(=O)c1ccc(CNCC(=O)Nc2ccc(C(=O)OC)cc2)cc1	FGF22 binding 43 (no result: E-sel inducer, DENV2 CPE)
CCC(=O)Nc1ccc2c(c1)C(=O)N(C)[C@H]1CC[C@H](CC(=O)NCC3CC3)O[C@@H]1CO2	none
Cc1ccc(CSc2nc3ccccc3c(=O)[nH]2)cc1	none (no result: E-sel inducer)
CC(C)(C)OC(=O)C[C@H]1C/C=C\C[C@H](CC(=O)N[C@@H](CO)Cc2ccccc2)C(=O)N[C@H](C(C)(C)C)COC1=O	DENV2 CPE 63
C[C@H](CO)N1C[C@H](C)[C@H](CN(C)C(=O)Cc2ccccn2)Oc2ncc(C#CC3CC3)cc2C1=O	DENV2 CPE 25
Cc1[nH][nH]c(=O)c1C=NCc1cccnc1	FGF22 binding 43.6 (no result: E-sel inducer)
CC(C)N1CCN(Cc2ccc3c(c2)Cc2ccccc2-3)CC1CCO (configuration not stated)	FGF22 binding 43 (no result: E-sel inducer)
Cc1c(C(=O)Nc2ccc(C(=O)Nc3ccccc3)cc2)cccc1[N+](=O)[O-]	DENV2 CPE 26
CC(C)NC(=O)N1CCCCN2[C@H](CO)[C@H](c3ccc(C#CC4CC4)cc3)[C@H]2C1	DENV2 CPE 66.2
CCCCCCCN1C=CC(=O)CC1	none
C[C@@H]1CN([C@@H](C)CO)C(=O)c2cc(NC(=O)Nc3ccc(C(F)(F)F)cc3)ccc2O[C@@H](C)CCCCO[C@H]1CN(C)Cc1ccc(Cl)c(Cl)c1	DENV2 CPE 24
O=C(Nc1cc(F)ccc1F)N1CCCCN2[C@H](C1)[C@H](c1ccc(-c3ccccc3)cc1)[C@@H]2CO	DENV2 CPE 36
CCOC(=O)N1CCc2c(sc(NC(=O)c3ccc(S(=O)(=O)N4CCCC4)cc3)c2C#N)C1	ERAP1 inh 31.2 (no result: E-sel inducer)
Cc1ccc(-c2ccc(/C=C3/NC(=O)NC3=O)o2)cc1[N+](=O)[O-]	none (no result: E-sel inducer)
COc1ccc(NC(=O)Nc2ccc3c(c2)C(=O)N([C@H](C)CO)C[C@H](C)[C@@H](CN(C)C(=O)Nc2ccc(C(F)(F)F)cc2)OCCCC[C@H](C)O3)cc1	DENV2 CPE inconclusive
C[C@H](CO)N1C[C@H](C)[C@@H](CN(C)S(=O)(=O)c2ccccc2)OCCCC[C@H](C)Oc2ccc(NC(=O)Nc3ccc4c(c3)OCO4)cc2C1=O	DENV2 CPE 29.4
C[C@H]1CN([C@@H](C)CO)S(=O)(=O)c2ccc(C#CCN(C)C)cc2O[C@@H]1CN(C)C(=O)C1CCC1	DENV2 CPE 27.4
C[C@H]1CN([C@@H](C)CO)S(=O)(=O)c2ccc(C#CC3(O)CCCC3)cc2O[C@H]1CN(C)C(=O)Cc1ccccc1	none
C/C=C/c1ccc2c(c1)O[C@H](CN(C)C(=O)Nc1ccc(C(F)(F)F)cc1)[C@@H](C)CN([C@@H](C)CO)S2(=O)=O	none
C[C@H]1CN([C@@H](C)CO)C(=O)c2cc(-c3cncnc3)cnc2O[C@@H]1CN(C)C(=O)CN1CCOCC1	none (no result: ERAP1 inh, DENV2 CPE, FGF22 binding)
O=C(Nc1cc(F)ccc1F)N1CC(=O)N2[C@H](CO)[C@H](c3ccc(-c4cccnc4)cc3)[C@@H]2C1	DENV2 CPE 30 (no result: FGF22 binding)
CCCN1CCN(C(=O)Cn2nc(CC)n3c(cc4sccc43)c2=O)CC1	FGF22 binding 44
C[C@H](CO)N1C[C@H](C)[C@H](CN(C)C)Oc2ncc(C#CC3CC3)cc2C1=O	DENV2 CPE 102
Cc1noc(C)c1C(=O)OCC(=O)Nc1ccc(C(N)=O)cc1	none
COc1ccc(NC(=O)c2cc(C3CC3)nc3c2cnn3C(C)C)cc1OC	none
C=CCN1C(=O)c2ccccc2NC1c1ccc(Br)s1 (configuration not stated)	none (no result: E-sel inducer)
Cc1c(NC(=O)c2ccc(C(C)(C)C)cc2)cccc1[N+](=O)[O-]	none
Cc1occc1C(=O)N/N=C/c1sc(N2CCOCC2)nc1-c1ccccc1	none (no result: E-sel inducer)
